# ChEMBL document CHEMBL1143965, “N-Phenyl-N'-(2-chloroethyl)ureas (CEUs) as potential antineoplastic agents. Part 3: role of carbonyl groups in the covalent binding to the colchicine-binding site” (2008)
# How the values were obtained:
# Type in all cases: functional
# [1] = test system: HT-29; test: Antiproliferative activity against human HT29 cells after 48 hrs; settings: HT-29, 48 h
# Outline: (§1)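 NCI-style sulforhodamine B growth assay. Cells in high-glucose DMEM with 5% iron-supplemented bovine calf serum were preincubated 24 h at 37 °C, 5% CO2. Drugs in DMSO (final <0.5%) were added at 0.1–100 µM final for 48 h. Cells were fixed with cold TCA (10% final, 60 min, 4 °C), stained with 0.1% SRB, solubilized in 20 mM Tris, and read at 585 nm against a day-0 plate. GI50 was taken; at least two runs in triplicate.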
# [2] = test system: M21; test: Antiproliferative activity against human M21 cells after 48 hrs; settings: M21, 48 h; outline: as §1
# [3] = test system: MCF7; test: Antiproliferative activity against human MCF7 cells after 48 hrs; settings: MCF7, 48 h; outline: as §1
# [4] = test system: M21; test: Induction of apoptosis in human M21 cells at 5 uM
# [5] = test system: M21; test: Induction of apoptosis in human M21 cells at 15 uM
# [6] = test system: M21; test: Cell cycle arrest in human M21 cells by accumulation at G0/G1 phase at 5 uM after 24 hrs by flow cytometry
# Outline: (§2)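 Exponentially growing M21 cells were exposed to drug (DMSO vehicle, <0.5% v/v) for 24 h, then collected and fixed with ice-cold ethanol. 5×10^5 cells were stained in PBS with 50 µg/mL propidium iodide plus 40 U/mL RNase A for 30 min at room temperature. Phase distribution was measured by flow cytometry.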
# [7] = test system: M21; test: Cell cycle arrest in human M21 cells by accumulation at G0/G1 phase at 15 uM after 24 hrs by flow cytometry; outline: as §2
# [8] = test system: M21; test: Cell cycle arrest in human M21 cells by accumulation at S phase at 5 uM after 24 hrs by flow cytometry; outline: as §2
# [9] = test system: M21; test: Cell cycle arrest in human M21 cells by accumulation at S phase at 15 uM after 24 hrs by flow cytometry; outline: as §2
# [10] = test system: M21; test: Cell cycle arrest in human M21 cells by accumulation at G2/M phase at 5 uM after 24 hrs by flow cytometry; outline: as §2
# [11] = test system: M21; test: Cell cycle arrest in human M21 cells by accumulation at G2/M phase at 15 uM after 24 hrs by flow cytometry; outline: as §2
# [12] = test system: M21; test: Cell cycle arrest in human M21 cells by accumulation at G0/G1 phase at 3 uM after 24 hrs by flow cytometry; outline: as §2
# [13] = test system: M21; test: Cell cycle arrest in human M21 cells by accumulation at G0/G1 phase at 10 uM after 24 hrs by flow cytometry; outline: as §2
# [14] = test system: M21; test: Cell cycle arrest in human M21 cells by accumulation at S phase at 3 uM after 24 hrs by flow cytometry; outline: as §2
# [15] = test system: M21; test: Cell cycle arrest in human M21 cells by accumulation at S phase at 10 uM after 24 hrs by flow cytometry; outline: as §2
# [16] = test system: M21; test: Cell cycle arrest in human M21 cells by accumulation at G2/M phase at 3 uM after 24 hrs by flow cytometry; outline: as §2
# [17] = test system: M21; test: Cell cycle arrest in human M21 cells by accumulation at G2/M phase at 10 uM after 24 hrs by flow cytometry; outline: as §2
# [18] = test system: M21; test: Induction of apoptosis in human M21 cells at 3 uM
# [19] = test system: M21; test: Induction of apoptosis in human M21 cells at 10 uM
# [20] = test system: M21; test: Induction of apoptosis in human M21 cells at 7 uM
# [21] = test system: M21; test: Induction of apoptosis in human M21 cells at 21 uM
# [22] = test system: M21; test: Induction of apoptosis in human M21 cells at 175 uM
# [23] = test system: M21; test: Cell cycle arrest in human M21 cells by accumulation at G0/G1 phase at 7 uM after 24 hrs by flow cytometry; outline: as §2
# [24] = test system: M21; test: Cell cycle arrest in human M21 cells by accumulation at G0/G1 phase at 21 uM after 24 hrs by flow cytometry; outline: as §2
# [25] = test system: M21; test: Cell cycle arrest in human M21 cells by accumulation at G0/G1 phase at 175 uM after 24 hrs by flow cytometry; outline: as §2
# [26] = test system: M21; test: Cell cycle arrest in human M21 cells by accumulation at S phase at 7 uM after 24 hrs by flow cytometry; outline: as §2
# [27] = test system: M21; test: Cell cycle arrest in human M21 cells by accumulation at S phase at 21 uM after 24 hrs by flow cytometry; outline: as §2
# [28] = test system: M21; test: Cell cycle arrest in human M21 cells by accumulation at S phase at 175 uM after 24 hrs by flow cytometry; outline: as §2
# [29] = test system: M21; test: Cell cycle arrest in human M21 cells by accumulation at G2/M phase at 7 uM after 24 hrs by flow cytometry; outline: as §2
# [30] = test system: M21; test: Cell cycle arrest in human M21 cells by accumulation at G2/M phase at 21 uM after 24 hrs by flow cytometry; outline: as §2
# [31] = test system: M21; test: Cell cycle arrest in human M21 cells by accumulation at G2/M phase at 175 uM after 24 hrs by flow cytometry; outline: as §2
# [32] = test system: M21; test: (§3) Cell cycle arrest in human M21 cells by accumulation at G0/G1 phase at 1.2 uM after 24 hrs by flow cytometry; outline: as §2
# [33] = test system: M21; test: Cell cycle arrest in human M21 cells by accumulation at G0/G1 phase at 4 uM after 24 hrs by flow cytometry; outline: as §2
# [34] = test system: M21; test: Cell cycle arrest in human M21 cells by accumulation at S phase at 1.2 uM after 24 hrs by flow cytometry; outline: as §2
# [35] = test system: M21; test: Cell cycle arrest in human M21 cells by accumulation at S phase at 4 uM after 24 hrs by flow cytometry; outline: as §2
# [36] = test system: M21; test: as §3; outline: as §2; remark: listed apart in the source
# [37] = test system: M21; test: Cell cycle arrest in human M21 cells by accumulation at G2/M phase at 4 uM after 24 hrs by flow cytometry; outline: as §2
# [38] = test system: M21; test: Induction of apoptosis in human M21 cells at 1.2 uM
# [39] = test system: M21; test: Induction of apoptosis in human M21 cells at 4 uM
Compound,GI50 [1],GI50 [2],GI50 [3],further results
COC(=O)Cc1cccc(NC(=O)NCCCl)c1,82.7 µM,> 100 µM,> 100 µM,–
NC(=O)Cc1cccc(NC(=O)NCCCl)c1,> 100 µM,> 100 µM,> 100 µM,–
CC(=O)CCCCc1cccc(NC(=O)NCCCl)c1,0.6 µM,1.1 µM,2 µM,Activity [4]: 11%; Activity [5]: 23%; Activity [6]: 44%; Activity [7]: 6%; Activity [8]: 13%; Activity [9]: 10%; Activity [10]: 25%; Activity [11]: 53%
O=C(O)CCCCc1cccc(NC(=O)NCCCl)c1,> 100 µM,> 100 µM,> 100 µM,–
NC(=O)CCCCc1cccc(NC(=O)NCCCl)c1,3.6 µM,5.7 µM,11.2 µM,–
O=C(O)CCCCCc1cccc(NC(=O)NCCCl)c1,35.9 µM,47.5 µM,> 100 µM,–
CCCCCc1cccc(NC(=O)NCCCl)c1,0.96 µM,0.87 µM,1.6 µM,Activity [12]: 14%; Activity [13]: 6%; Activity [14]: 11%; Activity [15]: 7%; Activity [16]: 50%; Activity [17]: 49%; Activity [18]: 18%; Activity [19]: 31%
CC(=O)CCCCCc1cccc(NC(=O)NCCCl)c1,0.9 µM,2.1 µM,3.9 µM,Activity [4]: 21%; Activity [5]: 16%; Activity [6]: 10%; Activity [7]: 11%; Activity [8]: 18%; Activity [9]: 18%; Activity [10]: 48%; Activity [11]: 53%
O=C(O)Cc1cccc(NC(=O)NCCCl)c1,> 100 µM,> 100 µM,> 100 µM,–
CCOC(=O)Cc1cccc(NC(=O)NCCCl)c1,> 100 µM,> 100 µM,> 100 µM,–
O=C(NCCCl)Nc1cccc(C(=O)O)c1,68.1 µM,67.9 µM,82.9 µM,–
NC(=O)c1cccc(NC(=O)NCCCl)c1,> 100 µM,> 100 µM,> 100 µM,–
CCOC(=O)CCCCc1cccc(NC(=O)NCCCl)c1,8.2 µM,11 µM,8.7 µM,–
CCOC(=O)CCCCCc1cccc(NC(=O)NCCCl)c1,19.8 µM,17.7 µM,22.5 µM,–
COCCCCCc1cccc(NC(=O)NCCCl)c1,0.84 µM,0.94 µM,1.9 µM,Activity [12]: 29%; Activity [13]: 7%; Activity [14]: 14%; Activity [15]: 9%; Activity [16]: 37%; Activity [17]: 52%; Activity [18]: 14%; Activity [19]: 24%
CCOC(=O)c1cccc(NC(=O)NCCCl)c1,> 100 µM,96.4 µM,> 100 µM,–
COC(=O)CCCCc1cccc(NC(=O)NCCCl)c1,8.1 µM,7.3 µM,15.1 µM,Activity [20]: 4%; Activity [21]: 6%; Activity [22]: 19%; Activity [23]: 46%; Activity [24]: 40%; Activity [25]: 18%; Activity [26]: 36%; Activity [27]: 34%; Activity [28]: 1%; Activity [29]: 14%; Activity [30]: 20%; Activity [31]: 62%
NC(=O)CCCCCc1cccc(NC(=O)NCCCl)c1,5.7 µM,8.9 µM,21.8 µM,–
COC(=O)c1cccc(NC(=O)NCCCl)c1,80.2 µM,86.2 µM,> 100 µM,–
O=C(NCCCl)Nc1cccc(CCCCCO)c1,0.16 µM,0.27 µM,0.48 µM,Activity [32]: 50%; Activity [33]: 6%; Activity [34]: 11%; Activity [35]: 7%; Activity [36]: 50%; Activity [37]: 53%; Activity [38]: 12%; Activity [39]: 27%
COC(=O)CCCCCc1cccc(NC(=O)NCCCl)c1,7.2 µM,7.1 µM,10.2 µM,Activity [20]: 4%; Activity [21]: 5%; Activity [22]: 19%; Activity [23]: 45%; Activity [24]: 49%; Activity [25]: 8%; Activity [26]: 37%; Activity [27]: 31%; Activity [28]: 1%; Activity [29]: 14%; Activity [30]: 15%; Activity [31]: 72%
CC(=O)c1cccc(NC(=O)NCCCl)c1,> 100 µM,> 100 µM,> 100 µM,–
